# ChEMBL document CHEMBL1144526, “Isoindolo[2,1-c]benzo[1,2,4]triazines: a new ring system with antiproliferative activity” (2007)
# Assays:
# Type in all cases: functional
# MCF7 [1] = experiment: Antiproliferative activity against human MCF7 cells at 100 uM after 48 hrs
# NCI-H460 = experiment: Antiproliferative activity against human NCI-H460 cells at 100 uM after 48 hrs
# SF-268 = experiment: Antiproliferative activity against human SF268 cells at 100 uM after 48 hrs
# EKVX = experiment: Growth inhibition of human EKVX cells
# Summary of the method: (§1)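 NCI full human tumour cell panel covering leukemia, melanoma, lung, colon, renal, ovarian, breast, prostate and CNS subpanels. Five concentrations at 10-fold dilution were used: 10^-4, 10^-5, 10^-6, 10^-7 and 10^-8 M. GI50, the concentration giving 50% inhibition of net cell growth, was determined for each cell line.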
# A549 = experiment: Growth inhibition of human A549 cells; summary of the method: as §1
# COLO 205 = experiment: Growth inhibition of human COLO205 cells; summary of the method: as §1
# LOX IMVI = experiment: Growth inhibition of human LOX IMVI cells; summary of the method: as §1
# M14 = experiment: Growth inhibition of human M14 cells; summary of the method: as §1
# OVCAR-8 = experiment: Growth inhibition of human OVCAR8 cells; summary of the method: as §1
# MCF7 [2] = experiment: Growth inhibition of human MCF7 cells; summary of the method: as §1
# BT-549 = experiment: Growth inhibition of human BT549 cells; summary of the method: as §1
# [3] = Growth inhibition of human NCI-50 cells; conditions: NCI full human tumour cell panel; summary of the method: as §1
# MOLT-4 = experiment: Growth inhibition of human MOLT4 cells; summary of the method: as §1
# SR = experiment: Growth inhibition of human SR cells; summary of the method: as §1
# NCI-H522 = experiment: Growth inhibition of human NCI-522 cells; summary of the method: as §1
Compound,Activity (MCF7 [1]) [%],Activity (NCI-H460) [%],Activity (SF-268) [%],GI50 [3] [µM],also measured
N#Cc1c2ccccc2c2nnc3ccc(Cl)cc3n12,51,61,86,–,–
Cc1cc2nnc3c4ccccc4c(C#N)n3c2cc1C,76,48,76,–,–
N#Cc1c2ccccc2c2nnc3cc(Cl)ccc3n12,109,109,114,–,–
N#Cc1c2ccccc2c2nnc3ccccc3n12,26,21,95,33.9,GI50 (EKVX): 12.6 µM; GI50 (A549): 13.5 µM; GI50 (COLO 205): 9.33 µM; GI50 (LOX IMVI): 6.46 µM; GI50 (M14): 14.8 µM; GI50 (OVCAR-8): 11.2 µM; GI50 (MCF7 [2]): 14.1 µM; GI50 (BT-549): 12 µM
Cc1cccc2nnc3c4ccccc4c(C#N)n3c12,69,50,88,–,–
N#Cc1c2ccccc2c2nnc3cc(C(F)(F)F)ccc3n12,65,6,82,53.7,GI50 (MCF7 [2]): 10.7 µM
N#Cc1c2ccccc2c2nnc3cc(Cl)c(Cl)cc3n12,80,17,68,49,–
Cc1cccc2c1nnc1c3ccccc3c(C#N)n21,72,118,105,–,–
N#Cc1c2ccccc2c2nnc3ccc(C(F)(F)F)cc3n12,83,8,96,34.7,GI50 (MOLT-4): 10.5 µM; GI50 (SR): 0.214 µM; GI50 (EKVX): ≤ 0.01 µM; GI50 (NCI-H522): 17 µM
COc1ccc2c(c1)nnc1c3ccccc3c(C#N)n21,63,86,104,–,–
